# Reference: PubChem BioAssay
# Unmarked numbers belong to inactive results. Records with an inconclusive call do not appear. Calls of active or inactive are those of the source.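 How the source made its calls, unless noted: active means viability increase at or above a cutoff of the median across tested compounds plus 3 SD (cut at about 8.5% in these data, passing the limit was not always enough); inconclusive means some gains above the cutoff, reason not given; inactive means the rest.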
# Experiments:
# [1] = OD615 S. cerevisiae growth inhibition, permissive medium, pilot counter-assay, permissive growth control for S. cerevisiae lifespan shortening project (AID 705;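 active means growth inhibition above 25% in both replicates, a cutoff set 3 SD above the mean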); conditions: OD615, 24 h, at 10 µM, stronger effect = higher value
# Method in brief: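 System: S. cerevisiae with engineered DeaD lifespan system. Medium: SC raffinose/galactose permissive medium. Doses: single compound dose of 10 µM, 0.25% DMSO final. Schedule: 24 h exposure, 30 °C. Measured by: OD615 turbidity read. Read-out: growth inhibition.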
# [2] = Restrictive medium S. cerevisiae growth inhibition, OD615, pilot screen of yeast lifespan reduction project, restrictive growth control (AID 706;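 active means growth inhibition above a set limit, 3 SD over mean compound inhibition, in both replicates, cut at about 43% in these data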;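 further: modified DeaD lifespan yeast strain shifted to restrictive glucose medium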); conditions: OD615, 48 h, at 10 µM, stronger effect = higher value
# Method in brief: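 Assay system – genetically modified Saccharomyces cerevisiae, DeaD replicative lifespan assay strain · Medium – CSMM-D glucose medium · Doses – 10 µM compound, 0.25% DMSO · Times – 4 h pre-incubation, 48 h exposure at 30 °C · Signal – optical density at 615 nm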
# [3] = viability gain of MRP-1-high H69AR cells under doxorubicin, pilot screen, MRP-1 activator project, CellTiter-Glo, duplicate (AID 807); conditions: H69AR viability with doxorubicin, CellTiter-Glo luminescence; at 10 µM; stronger effect = higher value;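 further: compound pretreatment 18-22 h then 72 h combined with doxorubicin; 0% = doxorubicin alone and 100% = vehicle without doxorubicin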
# [4] = growth suppression of beta-catenin knockout HCT116, pilot screen, human colon tumor cells (AID 823;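 active means cell viability at or below a set limit in both duplicate runs, the limit being the all-compound median minus 4 SD, cut at about 23% in these data, passing the limit was not always enough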;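 further: 0% = wells killed by 20 µM Hyamine and 100% = untreated DMSO cell wells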); conditions: CellTiter-Glo, 60 h, at 10 µM, stronger effect = lower value
# [5] = growth suppression of PTEN-deleted HCT116, pilot screen, cell-based, HCT116 clonal line, CellTiter-Glo (AID 824;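 active means viability at or below 27.92% in each of two runs, the all-compound median minus 4 SD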;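 further: 0% = 20 µM Hyamine control and 100% = vehicle cell control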); conditions: 60 h, at 10 µM, stronger effect = lower value
# [6] = inhibitors of the yeast RAM network, pilot screen, dse1pr::URA3 reporter, 5-FOA selection (AID 869;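 active means inhibition over a set limit, the all-compound mean plus 3 SD, in both replicate runs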;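 further: 0% = DMSO wells with no growth and 100% = 10 µM 1-NA-PP1 with full growth; RAM network block rescues cells from 5-FOA so hits raise OD615 growth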); conditions: S. cerevisiae dse1pr::URA3 5-FOA growth, OD615, 2 d; at 10 µM; stronger effect = higher value; strain carries analog-sensitive mutant Cbk1 kinase
# [7] = RAM signaling pathway blockade in yeast – S. cerevisiae, Pdr1DBD-CYC8 efflux-inhibited sensitized strain, primary screen (AID 1298;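 active means RAM network inhibition above 8.4% in each of two replicates, 3 SD over the compound average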;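 further: 0% = DMSO untreated cells without growth and 100% = 10 µM 1-NA-PP1 full growth; higher means more yeast growth rescued from 5-FOA killing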); conditions: S. cerevisiae cbk1-as DSE1-URA3 strain, 5-FOA growth OD615, 2 d; at 50 µM; stronger effect = higher value
Compound,growth inhibition [1],growth inhibition [2],viability increase [3],viability [4],viability [5],inhibition [6],RAM network inhibition [7]
Cn1c(C(=O)NCCCN2CCOCC2)cc2c(=O)n(C)c3ccccc3c21,0.23%,-0.345%,-4.09%,100%,91.5%,1.67%,-0.72%
CCOc1ccccc1Nc1nnc(Cc2ccccc2Cl)c(=O)[nH]1,-24.5%,-19.1%,-2.83%,90.7%,94.6%,0.115%,5.74%
C=CCSc1nc2c(c(=O)[nH]1)C(C(C)C)C(C#N)=C(N)O2 (centres undefined),0.845%,1.47%,-2.3%,101%,101%,1.75%,1.88%
COCCN1C(=O)C(CC(=O)Nc2ccc(C(=O)O)cc2)SC1=Nc1ccccc1 (centres undefined),-12.5%,-19.2%,-2.07%,96.4%,97.6%,2.39%,2.48%
Cc1c(C(=O)NCCN2CCOCC2)oc2ccc(S(=O)(=O)N3CCCCCC3)cc12,-3.55%,-1.55%,-2.1%,86.1%,90.6%,1.15%,-1.39%
CC(=O)NCC(=O)OCC(=O)c1ccc(C)c(C)c1,-7.93%,-2.07%,-1.39%,88.8%,95.1%,0.75%,-0.41%
CCCOc1ccc(N2C(=O)CC(N3CCN(c4ccccc4F)CC3)C2=O)cc1 (centres undefined),-0.95%,-3.87%,1.4%,94.7%,96.4%,0.125%,7.05%
CCN1CCn2c3c(c4cc(C)ccc42)CCCC31 (centres undefined),-4.94%,-6.53%,-2.11%,80.1%,74.9%,0.895%,0.21%
CCOC(=O)C1CCN(c2cc(=O)n(Cc3ccc(F)cc3)c(=O)[nH]2)CC1,-11%,-17.4%,-0.81%,96.8%,88.5%,3.19%,5.11%
CCOC(=O)c1nc2nc(C)cc(=O)n2[nH]1,-14.5%,-7.54%,0.46%,105%,97.7%,0.96%,4.54%
CCCn1c(CN2CCN(C(=O)OCC)CC2)nc2c1c(=O)n(C)c(=O)n2C,-3.08%,1.72%,-2.59%,92.3%,86.5%,0.325%,2.5%
COc1cc(NC(=O)Cc2ccccc2)cc(OC)c1,-1.66%,-4.67%,-2.51%,107%,96.7%,1.11%,0.25%
COc1ccccc1C1C(C(N)=O)=C(C)Nc2nc(-c3ccc(Cl)cc3)nn21 (centres undefined),-5.66%,0.335%,-1.26%,95%,92.4%,-0.455%,-1.72%
CC(=O)N1CCc2cc(C(=O)CN3CCCCC3)ccc21,-6.58%,-8.28%,-2.19%,99%,94.7%,0.435%,1.91%
COC(=O)C1=C(C)N=c2s/c(=C3\C(=O)Nc4ccccc43)c(=O)n2C1c1ccccc1 (centres undefined),-2%,-1.65%,-4.83%,92.3%,91.6%,1.77%,3.17%
CCn1c(SCC(=O)Nc2nnc(C)s2)nc2c(c1=O)SC(C)C2 (centres undefined),-0.875%,-16.4%,1.14%,103%,96.6%,2.4%,2.04%
COCCCNC(=O)c1ccccc1Oc1ccccc1,-8.28%,-2.05%,-1.39%,96.3%,97%,1.46%,1.58%
Cc1ccc(-c2cc3c(nn2)-c2ccccc2C3=O)cc1,-17%,-5.93%,-6.54%,53.4%,49.6%,4.56%,7.67%
CC1(C)CC(=O)C=C(NCCc2ccc(S(N)(=O)=O)cc2)C1,-8.44%,-12%,-0.64%,94.3%,96.2%,1.18%,1.82%
Cc1c(C(=O)NCC2CCCO2)sc2nc(-c3ccc(F)cc3)cn12 (centres undefined),3.06%,0.065%,1.26%,95.2%,97.3%,0.68%,3.33%
CC1CCN(C(=O)c2cc(-c3ccccc3O)on2)CC1,-10.2%,9.11%,-0.44%,108%,91.5%,0.335%,-2.14%
CCC(=O)Nc1ccc(C(=O)c2ccccc2)cc1,-6.81%,-2.21%,2.97%,98.5%,97%,1.16%,2.9%
CCC(=O)N=c1sc2c(C)cc(C)cc2n1CC(=O)OC,-9.96%,-16.1%,-0.83%,92.4%,88.7%,1.55%,2.76%
O=C(/C=C\Nc1ccccn1)c1ccc(Cl)cc1,-7.61%,-36.4%,0.28%,83.5%,81.7%,2.68%,8.82%

Compound,growth inhibition [1],growth inhibition [2],viability increase [3],viability [4],viability [5],inhibition [6],RAM network inhibition [7]
O=c1nc2scc(-c3ccccc3)n2c2ccccc12,-14.7%,-0.83%,-2.24%,94.1%,97.1%,4.32%,7.95%
Cc1ccc2c(c1)C1(C(=O)N2C)N2CC3(C)CN1CC(C)(C2)C3=O (centres undefined),6.63%,0.76%,-2.2%,99.1%,99%,1.27%,0.11%
CCCCOC(=O)Nc1ccc(S(=O)(=O)Nc2cc(C)nc(C)n2)cc1,-16.6%,-11.7%,-1.66%,95.8%,91.6%,1%,6.71%
COCC(=O)NCc1nc2ccccc2n1Cc1ccccc1F,-7.99%,-15.2%,-1.11%,98.2%,99.2%,1.59%,0.88%
O=C(CSc1nnc(Cn2c(=O)sc3ccccc32)n1-c1ccccc1)NCc1ccco1,-3.11%,-1.47%,-4.7%,99.5%,98.1%,1.22%,6%
O=C(NCCOC(=O)c1ccc(S(=O)(=O)N2CCOCC2)cc1)c1cccnc1,-19.9%,-9.85%,-0.91%,89.8%,91.7%,2.44%,2.11%
Cc1nc2sc(C(c3cccs3)N3CCN(Cc4ccccc4)CC3)c(O)n2n1 (centres undefined),-7.44%,-19.6%,-1.47%,101%,89.8%,-0.06%,4.97%
CCCCS(=O)CC(CS(=O)CCCC)OC(=O)c1ccccc1 (centres undefined),4.33%,5.83%,-1.89%,102%,96.1%,0.405%,2.4%
O=C(C1CC1)N1CCc2cc(Br)cc(S(=O)(=O)NCc3ccccn3)c21,-8.05%,-19%,-1.89%,99.2%,96.9%,1.32%,5.17%
O=C(Nc1nc(-c2cc3ccccc3oc2=O)cs1)c1ccco1,-17.5%,-10.9%,-1.98%,102%,100%,1.57%,3.32%
O=C(CCS(=O)(=O)c1ccccc1)Nc1nc(-c2ccccn2)cs1,-9.64%,-13.3%,-8.92%,8.11% (active),6.03% (active),1.85%,3.99%
CSc1ccccc1NC(=O)c1cnc2scc(C)n2c1=O,-16.8%,3.44%,-2.05%,87.1%,88.1%,0.665%,3.71%
CCOc1cc(-c2cc(N)n[nH]2)cc(OCC)c1OCC,-14.5%,-8.22%,-2.48%,104%,91.5%,0.37%,0.35%
Cn1c(=O)oc2cc(S(=O)(=O)NC3CCCc4ccccc43)ccc21 (centres undefined),-25.4%,-11.4%,-1.98%,92.4%,90.7%,3.1%,6.28%
CCOc1ccccc1N1C(=O)CC(Nc2ccc(N3CCOCC3)cc2)C1=O (centres undefined),-0.205%,7.53%,-2.65%,101%,101%,1.6%,5.11%
COc1ccc(-c2[nH]ncc2-c2cnc(C)s2)c(O)c1,-13.3%,-13%,-1.25%,99.2%,98.9%,2%,2.98%
COC(=O)c1cn(NC(=O)CC2CCCCC2)c(=O)c2ccccc12,7.57%,1.75%,0.01%,94%,91.7%,0.24%,2.22%
Cn1nc(-c2ccc(Cl)cc2)c2cc(C(=O)NC3CC3)sc21,-7.08%,-1.2%,-6.68%,83.6%,84.2%,3.62%,3.94%
C=CCNc1oc(COc2ccc(C)cc2)nc1C#N,-7.16%,1.92%,4.36%,99.1%,97.3%,1.18%,-0.52%
Cc1ccc(NC(=O)C2CCCN2S(=O)(=O)c2ccc3c(c2)CCC(=O)N3)cc1Cl (centres undefined),-9.43%,8.74%,3.52%,81.8%,85.8%,2.66%,3.45%
Cc1onc(-c2ccccc2Cl)c1C(=O)N1CCCCC1C(=O)O (centres undefined),0.56%,-2.38%,-1.22%,96.6%,98.6%,0.055%,4.06%
COc1cccc(CNC(=O)c2ccc(NC(=O)C3CCCO3)cc2)c1 (centres undefined),-23.1%,-16.5%,0.53%,95.1%,97.2%,1.14%,7.03%
CCOC(=O)C(C)n1cnc2c(nnn2-c2cccc(Cl)c2)c1=O (centres undefined),-4.37%,-3.95%,1.78%,102%,92.6%,2.58%,4.24%
